# Laboratory results reported in the M2OR odorant receptor database.
# Columns and labels:
# Settings in all cases: stereoisomer not certain
# [1] = target: T1, OR1A1 (Homo sapiens) (UniProt Q9P1Q5)
# T1 sequence (whole entry): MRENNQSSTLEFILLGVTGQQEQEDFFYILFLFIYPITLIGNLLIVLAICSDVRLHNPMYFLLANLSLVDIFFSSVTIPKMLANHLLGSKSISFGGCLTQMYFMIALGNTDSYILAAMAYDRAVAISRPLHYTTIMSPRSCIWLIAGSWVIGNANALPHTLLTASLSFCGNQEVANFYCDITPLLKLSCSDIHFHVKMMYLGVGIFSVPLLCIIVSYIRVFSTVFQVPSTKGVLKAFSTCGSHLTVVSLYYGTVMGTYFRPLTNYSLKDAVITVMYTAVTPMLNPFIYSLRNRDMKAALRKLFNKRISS
# In short: (§1)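 Values were gathered from published papers (main text and supplementary material), with extra details requested from the original authors when needed, and checked for typos and inconsistencies. Each receptor–molecule pair is called responsive (active) if the original authors judged the measured signal statistically different from baseline, and non-responsive (inactive) otherwise. Assay methods varied by source, often transient mammalian cell-line luciferase assays. Recorded details include cell line, G-protein, co-transfected protein and tags.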
# [2] = target: OR13G1 (Homo sapiens) (UniProt Q8NGZ3)
# OR13G1 (Homo sapiens), sequence (Q8NGZ3 whole entry): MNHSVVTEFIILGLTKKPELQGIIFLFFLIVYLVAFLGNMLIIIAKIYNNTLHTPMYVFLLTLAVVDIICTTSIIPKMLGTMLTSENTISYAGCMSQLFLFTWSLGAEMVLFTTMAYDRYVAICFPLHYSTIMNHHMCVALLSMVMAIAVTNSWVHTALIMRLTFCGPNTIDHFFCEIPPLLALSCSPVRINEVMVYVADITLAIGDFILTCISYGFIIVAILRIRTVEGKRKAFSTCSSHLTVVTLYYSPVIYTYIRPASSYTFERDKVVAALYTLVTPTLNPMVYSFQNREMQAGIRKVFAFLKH
# In short: as §1
# [3] = target: OR13H1 (Homo sapiens) (UniProt Q8NG92)
# OR13H1 (Homo sapiens), sequence (Q8NG92 whole entry): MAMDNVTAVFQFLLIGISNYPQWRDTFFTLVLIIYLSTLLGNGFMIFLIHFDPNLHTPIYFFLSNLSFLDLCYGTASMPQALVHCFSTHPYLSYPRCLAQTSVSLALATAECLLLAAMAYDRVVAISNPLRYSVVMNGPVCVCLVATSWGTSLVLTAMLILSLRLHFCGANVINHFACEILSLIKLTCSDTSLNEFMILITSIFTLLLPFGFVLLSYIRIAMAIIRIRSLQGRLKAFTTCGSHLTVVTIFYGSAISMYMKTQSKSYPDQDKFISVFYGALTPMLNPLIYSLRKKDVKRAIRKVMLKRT
# In short: as §1
# [4] = target: OR13J1 (Homo sapiens) (UniProt Q8NGT2)
# OR13J1 (Homo sapiens), sequence (Q8NGT2 whole entry): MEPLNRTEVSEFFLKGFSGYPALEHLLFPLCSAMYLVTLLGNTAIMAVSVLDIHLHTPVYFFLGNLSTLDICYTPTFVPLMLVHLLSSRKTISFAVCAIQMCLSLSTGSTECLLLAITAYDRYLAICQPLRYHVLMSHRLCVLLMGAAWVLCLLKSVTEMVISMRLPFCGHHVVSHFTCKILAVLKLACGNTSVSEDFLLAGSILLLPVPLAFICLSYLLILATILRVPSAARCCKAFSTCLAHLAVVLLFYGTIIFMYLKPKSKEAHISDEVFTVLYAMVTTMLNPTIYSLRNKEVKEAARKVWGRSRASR
# In short: as §1
# [5] = target: OR14A16 (Homo sapiens) (UniProt Q8NHC5)
# OR14A16 (Homo sapiens), sequence (Q8NHC5 whole entry): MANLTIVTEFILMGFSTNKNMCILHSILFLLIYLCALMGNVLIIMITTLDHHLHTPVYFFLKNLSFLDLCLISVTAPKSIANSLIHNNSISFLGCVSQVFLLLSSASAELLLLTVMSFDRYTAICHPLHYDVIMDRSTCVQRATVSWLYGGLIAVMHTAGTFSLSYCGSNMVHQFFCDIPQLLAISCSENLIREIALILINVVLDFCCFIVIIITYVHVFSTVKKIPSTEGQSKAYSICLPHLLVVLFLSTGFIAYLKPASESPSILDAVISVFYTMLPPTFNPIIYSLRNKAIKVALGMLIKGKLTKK
# In short: as §1
# [6] = target: OR14A2 (Homo sapiens) (UniProt Q96R54)
# OR14A2 (Homo sapiens), sequence (Q96R54 whole entry): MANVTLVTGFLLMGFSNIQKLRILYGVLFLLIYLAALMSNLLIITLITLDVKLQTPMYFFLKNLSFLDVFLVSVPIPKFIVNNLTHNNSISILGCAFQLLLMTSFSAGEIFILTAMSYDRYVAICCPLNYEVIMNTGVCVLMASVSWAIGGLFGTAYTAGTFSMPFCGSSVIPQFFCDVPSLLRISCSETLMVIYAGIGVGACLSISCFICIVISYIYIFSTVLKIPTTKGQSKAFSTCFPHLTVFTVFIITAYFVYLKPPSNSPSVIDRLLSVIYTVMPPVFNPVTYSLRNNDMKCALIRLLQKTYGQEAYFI
# In short: as §1
# [7] = target: OR14C36 (Homo sapiens) (UniProt Q8NHC7)
# OR14C36 (Homo sapiens), sequence (Q8NHC7 whole entry): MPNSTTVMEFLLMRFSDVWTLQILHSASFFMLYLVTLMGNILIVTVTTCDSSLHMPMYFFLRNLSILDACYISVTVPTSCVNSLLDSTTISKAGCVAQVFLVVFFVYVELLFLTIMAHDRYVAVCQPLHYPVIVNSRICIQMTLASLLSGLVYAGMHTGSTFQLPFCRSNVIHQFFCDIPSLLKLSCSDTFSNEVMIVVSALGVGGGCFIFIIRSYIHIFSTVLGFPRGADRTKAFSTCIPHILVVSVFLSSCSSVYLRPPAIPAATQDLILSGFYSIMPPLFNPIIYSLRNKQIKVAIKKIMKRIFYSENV
# In short: as §1
# [8] = target: OR14I1 (Homo sapiens) (UniProt A6ND48)
# OR14I1 (Homo sapiens), sequence (A6ND48 whole entry): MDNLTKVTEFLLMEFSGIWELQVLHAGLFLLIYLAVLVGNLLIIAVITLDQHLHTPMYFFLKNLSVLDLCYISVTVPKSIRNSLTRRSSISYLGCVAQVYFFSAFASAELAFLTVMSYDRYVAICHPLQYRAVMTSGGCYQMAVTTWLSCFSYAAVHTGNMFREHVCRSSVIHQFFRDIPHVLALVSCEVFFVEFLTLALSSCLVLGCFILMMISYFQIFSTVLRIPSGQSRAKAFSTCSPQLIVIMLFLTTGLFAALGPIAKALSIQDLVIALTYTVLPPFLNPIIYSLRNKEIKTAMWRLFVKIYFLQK
# In short: as §1
# [9] = target: OR14J1 (Homo sapiens) (UniProt Q9UGF5)
# OR14J1 (Homo sapiens), sequence (Q9UGF5 whole entry): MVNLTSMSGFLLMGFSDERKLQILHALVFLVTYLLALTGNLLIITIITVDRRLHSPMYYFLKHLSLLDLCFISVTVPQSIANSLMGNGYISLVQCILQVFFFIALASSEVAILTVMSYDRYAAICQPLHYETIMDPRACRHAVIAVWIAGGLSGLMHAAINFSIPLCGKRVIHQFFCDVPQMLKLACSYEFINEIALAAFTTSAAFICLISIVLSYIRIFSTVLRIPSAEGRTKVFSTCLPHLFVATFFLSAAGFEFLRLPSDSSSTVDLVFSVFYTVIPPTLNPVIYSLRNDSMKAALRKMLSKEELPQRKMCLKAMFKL
# In short: as §1
# [10] = target: OR14K1 (Homo sapiens) (UniProt Q8NGZ2)
# OR14K1 (Homo sapiens), sequence (Q8NGZ2 whole entry): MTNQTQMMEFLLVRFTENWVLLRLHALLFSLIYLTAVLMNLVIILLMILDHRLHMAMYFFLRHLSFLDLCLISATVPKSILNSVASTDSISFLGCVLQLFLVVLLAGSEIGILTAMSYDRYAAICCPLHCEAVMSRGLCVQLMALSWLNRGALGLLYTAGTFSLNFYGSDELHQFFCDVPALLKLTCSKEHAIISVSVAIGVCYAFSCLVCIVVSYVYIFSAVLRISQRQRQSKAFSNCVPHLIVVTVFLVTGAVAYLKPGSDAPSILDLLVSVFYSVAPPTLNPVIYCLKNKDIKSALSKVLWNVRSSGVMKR
# In short: as §1
# [11] = target: T2, OR1A2 (Homo sapiens) (UniProt Q9Y585)
# T2 sequence (whole entry): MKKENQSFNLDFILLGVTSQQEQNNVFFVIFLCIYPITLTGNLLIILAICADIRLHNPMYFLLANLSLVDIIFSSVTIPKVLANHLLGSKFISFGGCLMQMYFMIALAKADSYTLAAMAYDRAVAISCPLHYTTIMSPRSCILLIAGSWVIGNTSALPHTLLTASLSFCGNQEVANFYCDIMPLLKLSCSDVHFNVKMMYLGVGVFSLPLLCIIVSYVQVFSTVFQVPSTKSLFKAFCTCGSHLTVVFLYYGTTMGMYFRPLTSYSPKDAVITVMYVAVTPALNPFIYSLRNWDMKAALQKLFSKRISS
# In short: as §1
# [12] = system: OR1A2 G256C W293C
# In short: as §1
# [13] = system: OR1B1
# OR1B1, sequence (as listed by the source): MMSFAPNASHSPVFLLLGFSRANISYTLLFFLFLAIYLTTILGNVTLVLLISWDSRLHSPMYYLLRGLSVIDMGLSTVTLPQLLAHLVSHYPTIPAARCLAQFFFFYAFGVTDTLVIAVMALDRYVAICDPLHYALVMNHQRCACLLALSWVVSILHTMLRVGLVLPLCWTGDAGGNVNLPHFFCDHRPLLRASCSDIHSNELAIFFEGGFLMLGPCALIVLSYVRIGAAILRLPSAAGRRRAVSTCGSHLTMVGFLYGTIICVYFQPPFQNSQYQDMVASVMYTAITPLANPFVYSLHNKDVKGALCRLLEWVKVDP
# In short: as §1
# [14] = target: OR1C1 (Homo sapiens) (UniProt Q15619)
# OR1C1 (Homo sapiens), sequence (Q15619 whole entry): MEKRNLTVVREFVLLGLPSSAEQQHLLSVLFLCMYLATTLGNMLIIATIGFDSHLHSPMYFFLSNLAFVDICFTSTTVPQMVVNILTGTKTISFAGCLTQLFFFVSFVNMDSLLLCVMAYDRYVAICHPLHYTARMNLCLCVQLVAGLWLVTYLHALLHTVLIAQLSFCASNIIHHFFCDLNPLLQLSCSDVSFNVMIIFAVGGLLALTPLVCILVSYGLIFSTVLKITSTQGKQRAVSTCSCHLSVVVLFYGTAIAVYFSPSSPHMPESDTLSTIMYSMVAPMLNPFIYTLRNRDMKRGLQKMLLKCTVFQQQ
# In short: as §1
# [15] = target: T3, OR1D2 (Homo sapiens) (UniProt P34982)
# T3 sequence (whole entry): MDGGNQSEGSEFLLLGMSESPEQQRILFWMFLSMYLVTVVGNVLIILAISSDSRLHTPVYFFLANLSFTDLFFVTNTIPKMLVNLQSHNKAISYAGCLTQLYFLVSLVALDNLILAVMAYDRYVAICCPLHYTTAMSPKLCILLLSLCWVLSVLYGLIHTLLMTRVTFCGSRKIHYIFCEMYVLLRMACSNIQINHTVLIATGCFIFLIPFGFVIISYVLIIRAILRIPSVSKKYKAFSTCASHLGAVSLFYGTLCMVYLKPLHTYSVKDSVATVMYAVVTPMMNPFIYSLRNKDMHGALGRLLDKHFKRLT
# In short: as §1
# [16] = target: OR1D5 (Homo sapiens) (UniProt P58170)
# OR1D5 (Homo sapiens), sequence (P58170 whole entry): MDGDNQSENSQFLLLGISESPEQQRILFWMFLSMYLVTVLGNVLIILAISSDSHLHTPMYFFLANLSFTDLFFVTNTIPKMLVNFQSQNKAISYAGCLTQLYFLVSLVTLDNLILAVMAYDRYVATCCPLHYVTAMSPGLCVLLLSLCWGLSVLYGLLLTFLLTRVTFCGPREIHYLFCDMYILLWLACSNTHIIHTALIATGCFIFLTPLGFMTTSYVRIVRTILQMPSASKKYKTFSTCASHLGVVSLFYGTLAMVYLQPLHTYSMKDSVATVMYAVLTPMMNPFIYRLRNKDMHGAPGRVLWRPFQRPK
# In short: as §1
# [17] = target: OR1E1 (Homo sapiens) (UniProt P30953)
# OR1E1 (Homo sapiens), sequence (P30953 whole entry): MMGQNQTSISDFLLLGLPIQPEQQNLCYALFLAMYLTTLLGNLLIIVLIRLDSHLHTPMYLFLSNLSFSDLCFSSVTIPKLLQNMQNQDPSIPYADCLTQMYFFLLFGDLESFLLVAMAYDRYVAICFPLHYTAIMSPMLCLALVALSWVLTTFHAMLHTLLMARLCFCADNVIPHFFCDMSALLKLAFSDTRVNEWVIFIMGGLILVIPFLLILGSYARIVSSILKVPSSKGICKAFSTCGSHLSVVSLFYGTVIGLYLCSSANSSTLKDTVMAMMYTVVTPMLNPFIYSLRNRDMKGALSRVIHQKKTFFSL
# In short: as §1
# [18] = target: OR1E2 (Homo sapiens) (UniProt P47887)
# OR1E2 (Homo sapiens), sequence (P47887 whole entry): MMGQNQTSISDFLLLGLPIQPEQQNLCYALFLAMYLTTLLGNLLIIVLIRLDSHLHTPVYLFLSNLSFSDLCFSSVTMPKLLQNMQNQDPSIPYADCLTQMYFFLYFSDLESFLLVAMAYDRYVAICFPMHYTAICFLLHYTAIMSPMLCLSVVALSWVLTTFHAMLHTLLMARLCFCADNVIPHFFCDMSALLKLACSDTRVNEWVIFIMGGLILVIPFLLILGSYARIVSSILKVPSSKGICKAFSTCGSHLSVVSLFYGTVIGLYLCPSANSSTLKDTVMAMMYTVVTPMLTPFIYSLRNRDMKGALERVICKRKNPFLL
# In short: as §1
# [19] = system: OR1E2
# OR1E2, sequence (as listed by the source): as the sequence (P47887 whole entry) above, with C27R counted along it
# In short: as §1
# [20] = target: OR1D4 (Homo sapiens) (UniProt P47884)
# OR1D4 (Homo sapiens), sequence (P47884 whole entry): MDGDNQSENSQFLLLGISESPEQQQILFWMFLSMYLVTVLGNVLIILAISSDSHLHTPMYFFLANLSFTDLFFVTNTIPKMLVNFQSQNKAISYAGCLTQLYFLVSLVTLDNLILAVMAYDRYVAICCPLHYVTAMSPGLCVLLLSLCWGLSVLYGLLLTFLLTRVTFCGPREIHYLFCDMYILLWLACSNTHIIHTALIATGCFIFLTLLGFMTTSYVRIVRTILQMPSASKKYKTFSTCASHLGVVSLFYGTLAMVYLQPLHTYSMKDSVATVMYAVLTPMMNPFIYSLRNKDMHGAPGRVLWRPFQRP
# In short: as §1
smiles,measurement,setting,value
COc1ccc(C=O)cc1,odorant receptor agonist call,[1],inactive
C=CCc1ccccc1,odorant receptor agonist call,[1],inactive
SCc1ccco1,odorant receptor agonist call,[1],inactive
CCC1CCC(=O)O1 (centres undefined),odorant receptor agonist call,[1],inactive
C=CCOC(=O)Cc1ccccc1,odorant receptor agonist call,[2],inactive
same,odorant receptor agonist call,[3],inactive
same,odorant receptor agonist call,[4],inactive
same,odorant receptor agonist call,[5],inactive
same,odorant receptor agonist call,[6],inactive
same,odorant receptor agonist call,[7],inactive
same,odorant receptor agonist call,[8],inactive
same,odorant receptor agonist call,[9],inactive
same,odorant receptor agonist call,[10],inactive
same,odorant receptor agonist call,[1],active
same,odorant receptor agonist call,[11],inactive
same,odorant receptor agonist call,[12],inactive
same,odorant receptor agonist call,[13],inactive
same,odorant receptor agonist call,[14],inactive
same,odorant receptor agonist call,[15],inactive
same,odorant receptor agonist call,[16],inactive
same,odorant receptor agonist call,[17],inactive
same,odorant receptor agonist call,[18],inactive
same,odorant receptor agonist call,[19],inactive
C=CCc1ccc(OC)cc1,odorant receptor agonist call,[1],active
O=c1cc(O)c2ccccc2o1,odorant receptor agonist call,[1],inactive
Cc1c([N+](=O)[O-])c(C)c([N+](=O)[O-])c(C(C)(C)C)c1[N+](=O)[O-],odorant receptor agonist call,[2],inactive
same,odorant receptor agonist call,[3],inactive
same,odorant receptor agonist call,[4],inactive
same,odorant receptor agonist call,[5],inactive
same,odorant receptor agonist call,[6],inactive
same,odorant receptor agonist call,[7],inactive
same,odorant receptor agonist call,[8],inactive
same,odorant receptor agonist call,[9],inactive
same,odorant receptor agonist call,[10],inactive
same,odorant receptor agonist call,[1],active
same,odorant receptor agonist call,[11],inactive
same,odorant receptor agonist call,[13],inactive
same,odorant receptor agonist call,[14],inactive
same,odorant receptor agonist call,[20],inactive
same,odorant receptor agonist call,[16],inactive
same,odorant receptor agonist call,[18],inactive
O=CC=Cc1ccccc1,odorant receptor agonist call,[15],inactive
CCCCCCC(Br)C(=O)O (centres undefined),odorant receptor agonist call,[1],inactive
same,odorant receptor agonist call,[11],inactive
CSSC,odorant receptor agonist call,[1],inactive
CC(C=O)Cc1ccc2c(c1)OCO2 (centres undefined),odorant receptor agonist call,[1],active
same,odorant receptor agonist call,[11],active
same,odorant receptor agonist call,[15],inactive
CCC(Br)C(=O)O (centres undefined),odorant receptor agonist call,[1],inactive
same,odorant receptor agonist call,[11],inactive
CCCC(Br)C(=O)O (centres undefined),odorant receptor agonist call,[1],inactive
same,odorant receptor agonist call,[11],inactive
Cc1ccc(O)c(C)c1,odorant receptor agonist call,[1],inactive
C=CCSSCC=C,odorant receptor agonist call,[1],inactive
CCCCC(Br)C(=O)O (centres undefined),odorant receptor agonist call,[1],inactive
same,odorant receptor agonist call,[11],inactive
Cc1ccccc1O,odorant receptor agonist call,[1],inactive
CCOC(=O)Cc1ccccc1,odorant receptor agonist call,[1],active
O=Cc1ccccc1,odorant receptor agonist call,[15],inactive
ClC=CCl,odorant receptor agonist call,[1],inactive
same,odorant receptor agonist call,[11],inactive
O=C([O-])Cc1ccccc1,odorant receptor agonist call,[1],inactive
same,odorant receptor agonist call,[11],inactive
O=C(O)Cc1ccccc1,odorant receptor agonist call,[1],inactive
